Published values of several laboratories.
Target: TGF-beta receptor type-1 (TGFBR1, Homo sapiens, UniProt P36897)

Compound | test | setting | endpoint | result
CCCCN(CCCC)C(=O)CN1C[C@H](c2cc(OC)c3c(c2)OCO3)[C@@H](C(=O)O)[C@@H]1CC(C)(C)CCC | cell-free assay, competition with immobilised ligand | 1 µM | remaining binding | 98.6%
COc1cc2ncnc(Nc3ccc(F)c(Cl)c3)c2cc1OCCCN1CCOCC1 | cell-free assay | 0.5 µM | remaining signal | 99.6%
Cc1cc(-n2nc(Cc3cc(F)cc(C(F)(F)F)c3)nc2C)ccc1C(N)=O | cell-free assay, competition with immobilised ligand | 1 µM | remaining binding | 94%
Cc1sc(C(=O)NC2COC2)cc1-n1cc(NC(=O)Nc2c(F)cccc2Cl)cn1 | enzyme activity, inhibitor | 10 µM | remaining activity | 104%
COc1cccc(F)c1Cn1cnc(-c2ccc(F)cc2)c1-c1ccncc1 | cell-free assay, TR-FRET | 1 µM | inhibition | 20%
O=C(NS(=O)(=O)c1ccc(NCC2CCOCC2)c([N+](=O)[O-])c1)c1ccc(N2CCN(Cc3ccc(C(F)(F)F)cc3-c3ccc(Cl)cc3)CC2)cc1Oc1cnc2[nH]ccc2c1 | cell-free assay, competition with immobilised ligand | 1 µM | remaining binding | 93%
Fc1ccc(-c2ncn(-c3ccc4ccccc4c3)c2-c2ccncc2)cc1 | cell-free assay, TR-FRET | 1 µM | inhibition | 14%
C=CC(=O)Nc1cc(Nc2nccc(Nc3cc(Cl)c(F)cc3C(C)(C)O)n2)c(OC)cc1N1CC[C@@H](N(C)C)C1 | enzyme activity, inhibitor | 1 µM | inhibition | 42%
Cc1ccc(C(=O)Nc2ccc(CN3CCN(C)CC3)c(C(F)(F)F)c2)cc1C#Cc1cnc2cccnn12 | cell-free assay | 23.5 nM | remaining signal | 98%
O=C1Nc2ccc(Cl)cc2C1=Cc1cc(Cl)c(O)c(Cl)c1 | cell-free assay | 0.5 µM | remaining signal | 102%
C[C@H](c1cccc(C#N)c1)n1cc(Cl)cc(C(N)=O)c1=N | cell-free assay, competition with immobilised ligand | 1 µM | remaining binding | 100%
COc1cc(Cl)c(C(=O)N[C@@H](CN[C@H]2CC[C@@H](N)CC2)Cc2ccc(C#N)cc2)cc1-c1ccc(CN[C@H](C)c2ccc(C)cc2)o1 | enzyme activity, inhibitor | 1 µM | remaining activity | 103%
CC(=O)C1=C(C)N(c2cccc(C(F)(F)F)c2)C(=O)N[C@@H]1c1ccc(C#N)nc1 | cell-free assay, competition with immobilised ligand | 1 µM | remaining binding | 99.2%
COc1cc(-c2cc(-c3ccc(N4CCNCC4)cc3)cnc2C)cc(OC)c1OC | enzyme activity, inhibitor | 0.1 µM | inhibition | 3%
Fc1ccc(-c2ncn(-c3ccc(-c4ccccc4)cc3)c2-c2ccncc2)cc1 | cell-free assay, TR-FRET | 1 µM | inhibition | 15%
CCOC(=O)c1cc2cc(-c3cc(C(=O)NCc4ccc(C(=O)O)cc4)nn3C)ccc2[nH]1 | cell-free assay, competition with immobilised ligand | 0.1 µM | remaining binding | 100%
CCOc1cc(-c2nncn2C)ccc1Nc1ncc2cc(C)nc(NCC(C)(C)C)c2n1 | cell-free assay, TR-FRET | 1 µM | inhibition | ≤ 15%
C#Cc1cccc(Nc2ncnc3cc(OCCOC)c(OCCOC)cc23)c1 | cell-free assay | 0.5 µM | remaining signal | 99.1%
CO[C@H]1CC[C@H](CNc2ccc(S(=O)(=O)NC(=O)c3ccc(N4CCN(CC5=C(c6ccc(Cl)cc6)CC(C)(C)CC5)CC4)cc3Oc3cnc4[nH]ccc4c3)cc2[N+](=O)[O-])CC1 | cell-free assay, competition with immobilised ligand | 1 µM | remaining binding | 84%
CC(C)(C)c1nc2c(s1)c1nc(N)ncc1c1ccc(NS(=O)(=O)c3c(F)cccc3F)c(F)c12 | enzyme activity, inhibitor, radiometric | 1 µM | remaining activity | 102%
Nc1ncnc2occ(-c3ccc(NC(=O)Nc4cc(C(F)(F)F)ccc4F)cc3)c12 | cell-free assay | 20 µM | remaining signal | 52%
Fc1ccc(-c2ncn(C3=CCCCC3)c2-c2ccncc2)cc1 | cell-free assay, TR-FRET | 1 µM | inhibition | 19%
CS(=O)(=O)Nc1cccc(-c2csc(NC(=O)CSc3nc4nccnc4c(=O)n3CCc3ccccc3)n2)c1 | enzyme activity, inhibitor | 10 µM | inhibition | 5%
CCCOc1ccc([C@@H]2[C@@H](C(=O)O)[C@H](c3ccc4c(c3)OCO4)CN2CC(=O)Nc2c(CC)cccc2CC)cc1 | cell-free assay, competition with immobilised ligand | 1 µM | remaining binding | 64%
C[S+]([O-])c1ccc(-c2nc(-c3ccncc3)c(-c3ccc(F)cc3)[nH]2)cc1 (stereo not shown) | cell-free assay | 0.5 µM | remaining signal | 101%
Fc1ccc(-c2c(-c3ccncc3)ncn2-c2ccc3ccccc3c2)cc1 | cell-free assay, TR-FRET | 1 µM | inhibition | 21%
CC(C)(O)[C@H]1CC[C@H](Nc2ccc3ncc(-c4cccc(C(F)(F)F)c4)n3n2)CC1 | enzyme activity, inhibitor | 1 µM | remaining activity | 108%
Cc1ccc(Nc2nccc(N(C)c3ccc4c(C)n(C)nc4c3)n2)cc1S(N)(=O)=O | cell-free assay | 0.5 µM | remaining signal | 103%
